Rows were chosen to be rich in hits. Some 5.1% of all compounds tested hit in one or more screens of this group.
STAT3 act: STAT3 signaling activation; 190,000 tested, 0.91% active; U3A cells, IL-6 STAT3-luciferase reporter, luminescence; 100% = signal with IL-6 EC80 alone; AID 871; activation (% of control), % at 5.6 µM;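 active = activation above the screen-wide mean of compound activation plus 3 SD, cut at about 130% in these data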;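 note: 0% = background luminescence of wells with medium and substrate only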
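Detection: reporter luminescence signal / Assay system: STAT1-lacking human U3A cells, STAT3 luciferase reporter / Incubation: compound pre-incubation 1 h before IL-6, then 6 h stimulation at 37 °C / Control set: IL-6-only high control / Read-out: % activation relative to IL-6 control / Probe or stimulus: Interleukin-6, 33 ng/mL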
NF-kB expr up: compounds increasing NF-kB expression in human neuronal cells; 190,000 tested, 1.6% active; AID 1239; NF-kB reporter expression; active compounds read high; fold change at 12.5 µM; in the data active = fold change above about 3.3
STAT3 inh: reduces IL-6 driven STAT3 reporter signal. U3A cells, IL-6 STAT3-luciferase reporter, luminescence; host cell line lacks STAT1. inhibition, % at 5.5 µM. 190,000 tested, 0.89% active. AID 862;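 active = inhibition above the mean inhibition across all screened compounds plus 3 SD, cut at about 44% in these data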;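 note: 0% = DMSO only wells and 100% = 100 µM nifuroxazide control wells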
STAT1 blocker: inhibitors of IFN-gamma induced STAT1 signaling; NIH 3T3 STAT1-luciferase reporter, luminescence; inhibition, % at 5.5 µM; 200,000 tested, 0.35% active; AID 920;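 active = inhibition above a set limit, the mean inhibition across all tested compounds plus 3 SD, cut at about 34% in these data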;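 note: 0% = IFN-gamma with DMSO and 100% = IFN-gamma with 300 µM nifuroxazide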
APP 5'UTR act: APP 5'UTR luciferase reporter activation. AID 1276. activation, % at 2 µM. SH-SY5Y APP 5'UTR luciferase reporter, luminescence; zero percent = DMSO vehicle wells. 190,000 tested, 1% active;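 active = activation above a set limit, based on mean plus 3 SD of controls, cut at about 140% in these data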
STAT1 act: STAT1 signaling activation; NIH 3T3 STAT1-luciferase reporter, IFN-gamma, luminescence; 100% = IFN-gamma alone, no compound; activation (% of control), % at 5.5 µM; 200,000 tested, 2.6% active;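 active = activation above the screen-wide mean activation plus 3 SD, cut at about 130% in these data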;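 note: raw ratio to IFN-gamma control signal so 100% means no change and 0% no light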
* marks the source's active call; other numbers are inactive results; . = no result given.

SMILES	STAT3 act	NF-kB expr up	STAT3 inh	STAT1 blocker	APP 5'UTR act	STAT1 act
CCN(CC)c1ccc2cc(-c3nc4ccccc4n3C)c(=O)oc2c1	144.9*	4.09*	-44.4	-39.9	-87.3	136.3*
Oc1ccccc1CNc1cnc2ccccc2c1	84.7	3.56*	21.4	-5.9	71.2	102.7
Cc1cccc(-n2ncc(C#N)c2N)c1	101.3	1.05	2.4	-5.9	7.3	105.4
COc1ccc2cc(/C=N/O)c(Cl)nc2c1	93.8	1.79	8.7	-33.0	24.9	129.1*
Cc1cc2ccccn2c1C(=O)Nc1ccccc1	134.2*	2.03	-43.2	-12.3	35.1	111.7
Cc1cc(C(=O)Cn2nnc3ccccc3c2=O)c(C)n1-c1c(C)n(C)n(-c2ccccc2)c1=O	99.3	0.94	6.1	-1.0	1.0	100.9
O=C(CCNc1ccccc1)c1ccc2c(c1)OCO2	100.0	3.12	6.4	-52.3	54.6	147.8*
COc1ccc2c(CC(=O)N3CCc4ccccc43)coc2c1	101.3	4.91*	4.2	-29.4	142.1*	126.9
Cc1ccc(C(=O)NC(NC(=O)c2ccc(C)cc2)c2cccc([N+](=O)[O-])c2)cc1	97.8	0.99	-1.8	-9.1	5.9	108.3
O=C(CN1CCN(S(=O)(=O)c2ccccc2)CC1)Nc1ccccc1C(=O)c1ccccc1	104.5	0.59	-2.1	0.5	-0.3	99.5
COc1ccccc1N1CCN(/N=C/C=C\c2ccco2)CC1	107.4	3.96*	-7.9	-41.3	72.6	136.9*
Cc1ccc2nc(NC(=O)c3ccc4ncsc4c3)sc2c1	103.9	4.12*	0.6	-52.9	172.2*	147.4*
Cc1ccc(C)n1-c1ccc(C(=O)N/N=C/c2ccncc2)cc1	104.7	1.02	2.5	-7.7	8.7	105.8
O=c1c(-c2ccc3c(c2)OCCO3)coc2cc(OC3OC(CO)C(O)C(O)C3O)ccc12 (stereo unspecified)	.	.	.	.	158.9*	.
O=C(N/N=C(\Cc1ncc[nH]1)c1ccccc1)c1cccnc1	107.2	0.83	-2.2	3.9	-30.3	94.5
C/C(=C\C(=O)c1ccncc1)Nc1ccccc1O	82.5	6.04*	28.7	1.7	7.6	98.4
CN(C)c1ncccc1-c1nc2ccccc2s1	104.3	1.01	-3.5	1.3	6.8	98.7
CC(=O)c1sc(Nc2nc3ccc(F)cc3s2)nc1C	106.2	2.67	-2.1	-38.8	44.1	135.4*
COc1ccc(NC(=O)c2sccc2C)cn1	86.1	1.85	23.2	-23.1	23.3	119.1
COC(=O)c1ccc2nc(NC(=O)C(C)(C)C)sc2c1	15.8	1.06	99.7*	73.8*	107.6	30.5
Clc1cc(Br)ccc1OCCN1CCOCC1	98.1	1.3	4.5	-10.1	8.9	109.0
Cc1nc2cc3nc(C)sc3cc2s1	98.3	1.83	8.3	-23.2	44.5	120.5
O=C(NNC(=S)NCc1ccc(Cl)cc1)c1ccc2c(c1)OCO2	98.5	0.94	12.8	-1.1	-18.0	100.2
N/C(=N\OC(=O)c1ccc(Br)cc1)c1ccncc1	91.6	2.32	12.5	-46.0	78.1	142.7*
COCc1c(C(=O)OCC(=O)NCCN2C(=O)CSC2=O)oc2ccccc12	103.4	1.12	-6.8	1.4	-2.9	100.9
SMILES	STAT3 act	NF-kB expr up	STAT3 inh	STAT1 blocker	APP 5'UTR act	STAT1 act
Cc1ccc(-c2nc(C)c(C(=O)O)s2)cc1	85.6	2.82	26.0	-39.8	143.3*	135.3*
CCN1/C(=C\C(=S)Nc2ccccc2)Sc2ccccc21	105.1	2.21	-3.7	-49.9	63.2	143.9*
Cc1ccc(-c2csc(N/N=C/C=C/c3ccccc3)n2)cc1	89.6	1.24	16.0	-12.0	5.9	111.0
c1ccc(-c2noc(-c3cccc4ccccc34)n2)nc1	93.5	2.52	10.7	0.5	80.7	107.1
O=C(CNC(=O)c1cccc(F)c1)N/N=C/C=C/c1ccccc1	97.7	1.02	7.7	-1.3	20.1	99.5
CC(NC(=O)Cn1cc(C(=O)C2CC2)c2ccccc21)c1ccccc1 (stereo unspecified)	103.9	0.93	-1.3	-3.7	9.0	103.4
CCOc1c(Cl)cc(C(=O)Nc2ccccc2C(=O)O)cc1Cl	123.8	3.96*	-21.2	-21.3	-6.1	119.5
Cc1nonc1C(=O)N/N=C/c1ccc(O)cc1O	92.5	1.99	16.6	-9.4	-14.2	109.1
Cc1cccc(/C(N)=N/OC(=O)N2CCOCC2)c1	101.0	1.58	3.7	-17.6	18.6	115.7
Clc1ccccc1-c1nc(-c2ccccc2)n[nH]1	120.1	4.05*	-14.0	-34.9	109.2	131.9*
O=c1oc2ccccc2c(Nc2ccc3ccccc3c2)c1[N+](=O)[O-]	133.5*	1.02	-32.8	10.7	1.9	90.2
O=C(O)c1ccc(/C=N/Nc2ccc(F)cc2F)cc1	117.7	12.4*	-19.1	-16.5	169.6*	114.8
COc1ccc2nc(NC(=O)c3ccccc3-c3ccccc3C(=O)O)sc2c1	97.2	2.32	5.6	-8.0	14.1	105.8
Oc1cccc2ccc[n+](CC(O)Cn3c4ccccc4c4ccccc43)c12 (stereo unspecified)	108.5	0.67	-13.1	1.2	-10.1	98.9
COc1ccc(-c2cc(C(=O)NCC3CCCO3)c3cc(C)ccc3n2)cc1 (stereo unspecified)	103.0	1.4	7.4	-38.5	12.3	133.3*
NC(=O)C(=O)N/N=C1\CCc2ccccc21	116.2	1.49	-18.5	-33.8	41.3	131.3*
Cc1ccc(NC(=O)C(=O)NCc2ccccn2)cc1	98.6	2.36	3.7	-38.2	26.9	133.7*
COc1ccc(-c2cc(C(=O)Nc3cc(S(=O)(=O)N4CCOCC4)ccc3N3CCOCC3)c3ccccc3n2)cc1	97.9	0.93	4.3	20.5	-28.6	79.2
O=C(Nc1ccc(Nc2ccccc2)cc1)N1CCOCC1	99.5	1.5	3.3	0.0	-11.2	100.0
CC(C)CC1NC(=O)N(CC(=O)N2c3ccccc3NC(=O)C2(C)C)C1=O (stereo unspecified)	98.9	1.24	8.8	-1.5	-8.5	101.1
COCCNC(=O)CCCn1c(=O)c2cc(OC)c(OC)cc2n(CC(=O)c2ccccc2)c1=O	96.9	0.88	8.5	-0.8	6.7	102.4
CCOc1c2ccc(C(=O)NCCc3ccc(C)cc3)cc2nn1CC	104.8	1.06	1.9	0.1	21.2	99.9
O=C(NCc1ccco1)Nc1ccc(Br)cc1Cl	82.2	1.7	23.7	-35.9	42.9	133.1*
CC(/C=N/NC(=O)c1ccco1)=C\c1ccccc1	67.6	5.91*	41.3	-9.0	160.9*	108.3
C=CCSc1nnc(-c2ccc(Cl)cc2Cl)o1	75.7	7.5*	33.3	-21.8	158.9*	119.9
